Bioassay records as filed in PubChem BioAssay.
Apaf1 activ: activators of human Apaf-1 apoptosome, primary screen, biochemical, DEVD-Rh110 fluorescence, uHTS; activity change, negative = activation, % at 20 µM; Apaf-1 apoptosome caspase-3 activation; active compounds read low; 330,000 tested, 0.31% active; Apoptotic protease-activating factor 1 (Homo sapiens), O14727;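 active = activity change at or below -40% at 20 µM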
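system = biochemical Apaf-1 apoptosome reconstitution | buffer or medium = 20 mM HEPES pH 7.5 with CHAPS, BSA | also added = dATP and cytochrome c as apoptosome triggers, (Z-DEVD)2-Rh110 substrate | incubation = 30 min compound preincubation and 50 min reaction, both room temperature | measured by = fluorescence, 540 nm emission, 480 nm excitation | read-out basis = Caspase-3 cleavage activity downstream of Apaf-1 activation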
Rh110 act interf: Rh110 fluorescence interference by putative Apaf-1 activators, confirmation, artefact control for Apaf-1 activator project, biochemical, 20 µM; shares compounds with Apaf1 activ; fluorescence interference (activity change), % at 20 µM, hits read low; AID 504616, 2011; quenched caspase reaction, Ex480/Em540; 980 tested, under 10 active;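 active = mean activity change at or below -40% when tested at 20 µM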
Apaf-1 act conf: Apaf-1 activators, single-dose retest, confirmation, biochemical, fluorescence, DEVD-Rh110, 20 µM; shares compounds with Apaf1 activ; reconstituted apoptosome caspase-3 activity; active compounds read low; activity change, negative = activation, % at 20 µM; 980 tested, 5% active; AID 504617, 2011;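 active = mean activity change at or below -40%, meaning activation of 40% or more, at 20 µM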
Starred values were filed as active, the others as inactive. Not all results are given here.

SMILES	Apaf1 activ	others
NC(N)=N/N=C/c1cn(-c2ccccc2)nc1-c1cccs1	40.9
CCCNC(=O)c1c(N)n(CC2CCCO2)c2nc3ccccc3nc12 (stereo not given)	92.6
CCN1/C(=C\C=C\C2=[N+](CC)c3ccccc3C2(C)C)C(C)(C)c2ccccc21	56.4
COCCOC(=O)c1c(N)n(Cc2ccccc2)c2nc3ccccc3nc12	82.6
Ic1ccccc1CN[C@@H]1C2CCN(CC2)[C@@H]1C(c1ccccc1)c1ccccc1	50.2
COC(=O)C(O)(c1c(C)[nH]n(-c2ccccc2)c1=O)C(F)(F)F (stereo not given)	78.6
CCCCOCCCn1c(N)c(C(=O)OCCOC)c2nc3ccccc3nc21	65.9
Cc1c2ccncc2c(C)c2c1[nH]c1ccccc12	67.5
COCCCn1c(N)c(C(=O)NCCC(C)C)c2nc3ccccc3nc21	90.6
C[n+]1c(-c2ccccc2)c2cc(N)ccc2c2ccc(N)cc21	97.6
COCC(C)OC(=O)c1c(N)n(Cc2ccco2)c2nc3ccccc3nc12 (stereo not given)	60.7
Cn1ncnc2c(=O)n(C)c(=O)nc1-2	98.9
CCC(C)NC(=O)c1c(N)n(Cc2ccc3c(c2)OCO3)c2nc3ccccc3nc12 (stereo not given)	96.1
COc1ccccc1CCNCc1cc2c(cc1[N+](=O)[O-])OCO2	-192.1*	Rh110 act interf=5.3;Apaf-1 act conf=12.8
CC(Cc1ccccc1)NC(=O)NC(C)Cc1ccccc1 (stereo not given)	-182.0*	Rh110 act interf=-7.7;Apaf-1 act conf=5.0
CCCCN1C(=N)C(CC)(CC)C(=O)NC1=O	-42.5*	Rh110 act interf=4.4;Apaf-1 act conf=8.1
O=[N+]([O-])c1ccccc1-c1cc(-c2ccccc2)cc(-c2ccccc2)[n+]1Cc1ccccc1Cl	52.8
COc1cc2c(cc1O)C[C@H]1NCCc3cc4c(c-2c31)OCO4	71.0
Clc1ccc(C[n+]2c(-c3ccccc3)cc(-c3ccccc3)cc2-c2ccccc2)cc1	52.2
CC(=O)OCC[N+](C)(C)C	-3.3
Nc1c(C(=O)NCCN2CCOCC2)c2nc3ccccc3nc2n1Cc1ccccc1	82.3
Cc1[nH]n(-c2ccccc2)c(=O)c1C(c1ccc([N+](=O)[O-])cc1)c1c(C)[nH]n(-c2ccccc2)c1=O	78.6
COc1ccc(C(=O)Cn2c(NCCCl)nc3ccccc32)cc1	-330.6*	Rh110 act interf=2.2;Apaf-1 act conf=11.8
O=C1C=Cc2ccccc2C1=O	61.8
CCC(C)NC(=O)c1c(N)n(CCCOC)c2nc3ccccc3nc12 (stereo not given)	90.9
SMILES	Apaf1 activ	others
O=C(c1ccc2nc(-c3ccco3)c(-c3ccco3)nc2c1)N1CCC2(CC1)OCCO2	56.4
O=C1NC(=O)C(=Cc2ccc(Oc3ccc([N+](=O)[O-])cc3)cc2)C(=O)N1	42.8
COCCNC(=O)c1c(NC(=O)c2ccco2)n(Cc2ccccc2)c2nc3ccccc3nc12	52.8
CCC(C)N1C(=O)NC(=O)C2(Cc3c(ccc4ccccc34)N(C)C2)C1=O (stereo not given)	64.8
O=S1(=O)N(CCN2CC=C(c3c[nH]c4cc(F)ccc34)CC2)c2cccc3c2N1CCC3	50.8
O=c1[nH]c2ccccc2n1CCCN1CCC(n2c(=O)[nH]c3cc(Cl)ccc32)CC1	-41.4*	Rh110 act interf=3.8;Apaf-1 act conf=3.8
CCOC(=O)c1cc(CC)sc1/N=C/c1c(O)[nH]c(=S)[nH]c1=O	-199.8*	Rh110 act interf=-133.3*;Apaf-1 act conf=4.7
N=c1n(CCO)c2ccccc2n1Cc1ccccc1	-112.5*	Rh110 act interf=8.3;Apaf-1 act conf=11.0
CCCCNC(=O)c1c(N)n(Cc2ccc3c(c2)OCO3)c2nc3ccccc3nc12	95.4
CC(C)OCCCNC(=O)c1c(N)n(CC2CCCO2)c2nc3ccccc3nc12 (stereo not given)	93.9
COCCCn1c(N)c(C(=O)NCc2ccco2)c2nc3ccccc3nc21	94.6
CCCN1CCc2cc(O)cc3c2[C@H]1Cc1ccc(O)c(O)c1-3	44.7
CC(C)C[C@H]1C(=O)N2CCCC2[C@]2(O)O[C@](NC(=O)[C@@H]3C=C4c5cccc6[nH]cc(c56)CC4N(C)C3)(C(C)C)C(=O)N12 (stereo not given in full)	86.8
O=[N+]([O-])c1ccc(N2CCCNCC2)c2ncccc12	44.9
O=C(c1ccc2c(c1)ncn2-c1ccc(F)cc1F)N1CCC2(CC1)OCCO2	-75.9*	Rh110 act interf=8.4;Apaf-1 act conf=5.5
COC(=O)c1nc(-c2ccc3c(n2)C(=O)C(N)=C(OC)C3=O)c(N)c(-c2ccc(OC)c(OC)c2O)c1C	88.8
CCCCOP(=O)(CN1CCOCC1)OCCCC	-277.6*	Rh110 act interf=2.0;Apaf-1 act conf=7.2
O=[N+]([O-])c1ccc(NC2CCCC2)c2ccncc12	41.9
Nc1c(C(=O)NCCCc2ccccc2)c2nc3ccccc3nc2n1Cc1cccs1	83.8
Nc1c(C(=O)NCc2ccco2)c2nc3ccccc3nc2n1Cc1ccc(F)cc1	89.3
